Legend:
UACC-62 = assay: Growth inhibition of human UACC62 cells after 48 hrs by sulforhodamine B assay; format: functional; conditions: UACC-62, 48 h
In short: (§1)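 NCI in vitro panel screen. Compounds tested at five 10-fold dilutions, 10^-4 to 10^-8 M. Cells in 96-well plates were exposed for the last 48 h of a 72 h incubation. Viability/growth was read by sulforhodamine B protein assay. GI50 is the concentration giving 50% growth inhibition. Values beyond the tested range are reported as greater or less than the maximum or minimum concentration.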

SF-295 = assay: Growth inhibition of human SF295 cells after 48 hrs by sulforhodamine B assay; format: functional; conditions: SF-295, 48 h
In short: (§2)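 NCI screen panel. Five 10-fold concentrations from 10^-4 to 10^-8 M. Exposure for the last 48 h of a 72 h incubation. Growth estimated by sulforhodamine B protein assay. GI50 is the concentration giving 50% growth inhibition. Where that level was not reached or was exceeded, the value is given as above or below the highest or lowest concentration tested.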

OVCAR-4 = assay: Growth inhibition of human OVCAR4 cells after 48 hrs by sulforhodamine B assay; format: functional; conditions: OVCAR-4, 48 h; in short: as §2
TK-10 = assay: Growth inhibition of human TK10 cells after 48 hrs by sulforhodamine B assay; format: functional; conditions: TK-10, 48 h; in short: as §1
SNB-75 = assay: Growth inhibition of human SNB75 cells after 48 hrs by sulforhodamine B assay; format: functional; conditions: SNB-75, 48 h; in short: as §1
U-251 = assay: Growth inhibition of human U251 cells after 48 hrs by sulforhodamine B assay; format: functional; conditions: U-251, 48 h; in short: as §1
M14 = assay: Growth inhibition of human M14 cells after 48 hrs by sulforhodamine B assay; format: functional; conditions: M14, 48 h; in short: as §2
HOP-92 = assay: Growth inhibition of human HOP92 cells after 48 hrs by sulforhodamine B assay; format: functional; conditions: HOP-92, 48 h; in short: as §2
T47D = assay: Growth inhibition of human T47D cells after 48 hrs by sulforhodamine B assay; format: functional; in short: as §1
COLO 205 = assay: Growth inhibition of human COLO205 cells after 48 hrs by sulforhodamine B assay; format: functional; conditions: COLO 205, 48 h; in short: as §2
OVCAR-3 = assay: Growth inhibition of human OVCAR-3 cells after 48 hrs by sulforhodamine B assay; format: functional; conditions: OVCAR-3, 48 h; in short: as §2
CCRF-CEM = assay: Growth inhibition of human CCRF-CEM cells after 48 hrs by sulforhodamine B assay; format: functional; in short: as §2
MDA-MB-435 = assay: Growth inhibition of human MDA-MB-435 cells after 48 hrs by sulforhodamine B assay; format: functional; conditions: MDA-MB-435, 48 h; in short: as §2
MOLT-4 = assay: Growth inhibition of human MOLT4 cells after 48 hrs by sulforhodamine B assay; format: functional; conditions: MOLT-4, 48 h; in short: as §2
HCT-116 = assay: Growth inhibition of human HCT116 cells after 48 hrs by sulforhodamine B assay; format: functional; conditions: HCT-116, 48 h; in short: as §2
DU-145 = assay: Growth inhibition of human DU145 cells after 48 hrs by sulforhodamine B assay; format: functional; conditions: DU-145, 48 h; in short: as §2
786-0 = assay: Growth inhibition of human 786-0 cells after 48 hrs by sulforhodamine B assay; format: functional; conditions: 786-0, 48 h; in short: as §2
SK-MEL-28 = assay: Growth inhibition of human SK-MEL-28 cells after 48 hrs by sulforhodamine B assay; format: functional; conditions: SK-MEL-28, 48 h; in short: as §2
SR = assay: Growth inhibition of human SR cells after 48 hrs by sulforhodamine B assay; format: functional; in short: as §1
SN12C = assay: Growth inhibition of human SN12C cells after 48 hrs by sulforhodamine B assay; format: functional; in short: as §1
EKVX = assay: Growth inhibition of human EKVX cells after 48 hrs by sulforhodamine B assay; format: functional; in short: as §2
SW-620 = assay: Growth inhibition of human SW620 cells after 48 hrs by sulforhodamine B assay; format: functional; conditions: SW-620, 48 h; in short: as §1
NCI-H460 = assay: Growth inhibition of human NCI-H460 cells after 48 hrs by sulforhodamine B assay; format: functional; conditions: NCI-H460, 48 h; in short: as §2
HL-60(TB) = assay: Growth inhibition of human HL-60(TB) cells after 48 hrs by sulforhodamine B assay; format: functional; conditions: HL-60, 48 h
In short: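 NCI 60-cell-line screen protocol: cells exposed to compound at five 10-fold dilutions from 10^-4 to 10^-8 M for the last 48 h of a 72 h incubation. Sulforhodamine B protein assay estimated viability/growth. GI50 (50% growth inhibition) derived; where not reached or exceeded, reported as greater or less than the highest or lowest concentration tested.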

SK-OV-3 = assay: Growth inhibition of human SKOV3 cells after 48 hrs by sulforhodamine B assay; format: functional; conditions: SK-OV-3, 48 h; in short: as §2
MDA-MB-231 = assay: Growth inhibition of human MDA-MB-231 cells after 48 hrs by sulforhodamine B assay; format: functional; conditions: MDA-MB-231, 48 h; in short: as §2
PC-3 = assay: Growth inhibition of human PC3 cells after 48 hrs by sulforhodamine B assay; format: functional; conditions: PC-3, 48 h; in short: as §2
MT4 = assay: Antiproliferative activity against human MT4 cells assessed as reduction of growth by MTT assay; format: functional, cell-based
In short: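 MT-4 lymphoblastoid T cells (ATCC) in RPMI 1640 with 10% FCS, penicillin/streptomycin, checked for mycoplasma. 1 × 10⁴ mock-infected cells per well with serial dilutions from a 100 mM DMSO stock. Incubated 4 days at 37 °C, viable cells counted by MTT. IC50 versus untreated controls by linear regression. Mean of three separate experiments.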

SNB-19 = assay: Growth inhibition of human SNB19 cells after 48 hrs by sulforhodamine B assay; format: functional; conditions: SNB-19, 48 h; in short: as §1
BT-549 = assay: Growth inhibition of human BT549 cells after 48 hrs by sulforhodamine B assay; format: functional; conditions: BT-549, 48 h; in short: as §2
HCT-15 = assay: Growth inhibition of human HCT15 cells after 48 hrs by sulforhodamine B assay; format: functional; conditions: HCT-15, 48 h; in short: as §2
NCI-H322M = assay: Growth inhibition of human NCI-H322M cells after 48 hrs by sulforhodamine B assay; format: functional; in short: as §2
[1] = Growth inhibition of human […] cells after 48 hrs by sulforhodamine B assay; format: functional; in short: as §2
HOP-62 = assay: Growth inhibition of human HOP62 cells after 48 hrs by sulforhodamine B assay; format: functional; conditions: HOP-62, 48 h; in short: as §2
NCI-H23 = assay: Growth inhibition of human NCI-H23 cells after 48 hrs by sulforhodamine B assay; format: functional; conditions: NCI-H23, 48 h; in short: as §2
CAKI-1 = assay: Growth inhibition of human Caki1 cells after 48 hrs by sulforhodamine B assay; format: functional; conditions: CAKI-1, 48 h; in short: as §2
Malme-3M = assay: Growth inhibition of human MALME-3M cells after 48 hrs by sulforhodamine B assay; format: functional; in short: as §2
ACHN = assay: Growth inhibition of human ACHN cells after 48 hrs by sulforhodamine B assay; format: functional; in short: as §2
K562 = assay: Growth inhibition of human K562 cells after 48 hrs by sulforhodamine B assay; format: functional; conditions: K562, 48 h; in short: as §2
OVCAR-8 = assay: Growth inhibition of human OVCAR8 cells after 48 hrs by sulforhodamine B assay; format: functional; conditions: OVCAR-8, 48 h; in short: as §2
SF-268 = assay: Growth inhibition of human SF268 cells after 48 hrs by sulforhodamine B assay; format: functional; conditions: SF-268, 48 h; in short: as §2
A549 = assay: Growth inhibition of human A549 cells after 48 hrs by sulforhodamine B assay; format: functional; conditions: A549, 48 h; in short: as §2
HT-29 = assay: Growth inhibition of human HT-29 cells after 48 hrs by sulforhodamine B assay; format: functional; conditions: HT-29, 48 h; in short: as §2
LOX IMVI = assay: Growth inhibition of human LOXIMVI cells after 48 hrs by sulforhodamine B assay; format: functional; in short: as §2
UO-31 = assay: Growth inhibition of human UO31 cells after 48 hrs by sulforhodamine B assay; format: functional; conditions: UO-31, 48 h; in short: as §1
SK-MEL-5 = assay: Growth inhibition of human SK-MEL-5 cells after 48 hrs by sulforhodamine B assay; format: functional; conditions: SK-MEL-5, 48 h; in short: as §2
KM12 = assay: Growth inhibition of human KM12 cells after 48 hrs by sulforhodamine B assay; format: functional; conditions: KM12, 48 h; in short: as §2

With `CCOC(=O)/C(=C/N1CCN(C(=O)c2ccco2)C1=S)C(=O)c1ccccc1` the GI50 (UACC-62) was 7.6 µM, the GI50 (SF-295) was 16.4 µM and the GI50 (OVCAR-4) was 31 µM. It also gave a GI50 (TK-10) of 12.4 µM, a GI50 (SNB-75) of 46 µM and a GI50 (U-251) of 11.5 µM. For the same molecule, the GI50 (M14) was 8.9 µM, the GI50 (HOP-92) was 23 µM and the GI50 (T47D) was 4.1 µM. The GI50 (COLO 205) was 19.2 µM, the GI50 (OVCAR-3) was 20.2 µM and the GI50 (CCRF-CEM) was 15.6 µM. The GI50 (MDA-MB-435) was 14.4 µM, the GI50 (MOLT-4) was 19.6 µM and the GI50 (HCT-116) was 8.9 µM. For the same molecule, the GI50 (DU-145) was 8 µM, the GI50 (786-0) was 12.9 µM and the GI50 (SK-MEL-28) was 22.2 µM. The GI50 (SR) was 2.4 µM, the GI50 (SN12C) was 8.1 µM and the GI50 (EKVX) was 9.5 µM. It also gave a GI50 (SW-620) of 7.9 µM, a GI50 (NCI-H460) of 4.9 µM and a GI50 (HL-60(TB)) of 14.9 µM. It also gave a GI50 (SK-OV-3) of 20 µM, a GI50 (MDA-MB-231) of 10.8 µM and a GI50 (PC-3) of 19.4 µM. The IC50 (MT4) was 4 µM, the GI50 (SNB-19) was 35.6 µM and the GI50 (BT-549) was 9 µM. The GI50 (HCT-15) was 6.3 µM, the GI50 (NCI-H322M) was 14.2 µM and the GI50 [1] was 12.4 µM. It also gave a GI50 (HOP-62) of 17.3 µM, a GI50 (NCI-H23) of 7.7 µM and a GI50 (CAKI-1) of 15.9 µM. The GI50 (Malme-3M) was 13.3 µM, the GI50 (ACHN) was 8.5 µM and the GI50 (K562) was 17.7 µM. The GI50 (OVCAR-8) was 11.7 µM, the GI50 (SF-268) was 7.2 µM and the GI50 (A549) was 11.6 µM. For the same molecule, the GI50 (HT-29) was 19.2 µM, the GI50 (LOX IMVI) was 6.5 µM and the GI50 (UO-31) was 10 µM. The GI50 (SK-MEL-5) was < 0.005 µM and the GI50 (KM12) was 10.1 µM.

Reference: ChEMBL document CHEMBL1138555, “N-acylated and N,N'-diacylated imidazolidine-2-thione derivatives and N,N'-diacylated tetrahydropyrimidine-2(1H)-thione analogues: synthesis and antiproliferative activity” (Eur J Med Chem, 2009)
